Source: PubChem BioAssay (Broad Institute)
HSF-1 act = increases HSF-1 driven luciferase reporter signal | NIH3T3-HGL HSF-1 luciferase reporter, MG132, 8 h; 100% = twice DMSO control signal | activation, % at 9 µM | AID 504408 | 1.7% of 300,000 active;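 active means mean replicate activation of at least 50% with a set share of replicates each reaching 50%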;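 further: 0% = median of the neutral control wells and 100% = twice that signal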
HIF act = HIF pathway transcriptional activation; activation, % at 7.5 µM (by protocol); U2OS HRE-luciferase reporter, luminescence; normalized: DMSO 0%, desferrioxamine 100%; 0.32% of 300,000 active;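 active means mean activation of at least 10% of the iron chelator positive control signal, with at least half of replicates also reaching 10%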
Calb FLC = affects C. albicans growth with fluconazole; C. albicans CaCi-2 + fluconazole, Alamar Blue growth, 48 h; growth inhibition, % (no concentration beside the values); 0.57% of 300,000 active; AID 1979;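 active means growth inhibition above about 58% in most replicates, limit read from the data, passing the limit was not always enough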;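 further: all wells also contain fluconazole at 8 µg/ml as a sub-toxic cotreatment; 0% = median of DMSO wells and 100% = median of geldanamycin control wells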
T cruzi repl = blocks replication of Trypanosoma cruzi; T. cruzi beta-gal in NIH3T3, luminescence, 90 h; inhibition, % (concentration not given with the values); 1.4% of 300,000 active;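 active means mean inhibition across valid replicates above about 55%, limit read from the data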;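 further: signal also drops with host cell toxicity which is not excluded here; 0% = plate median of DMSO wells and 100% = zero luminescence signal; higher percent means less beta-gal luminescence so fewer parasites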
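assay system = mouse NIH/3T3 fibroblasts infected with β-gal-expressing T. cruzi Tulahuen C4 | input = 5,000 NIH/3T3 host cells per well | buffer or medium = DMEM plus 2% FBS | timing = 3 h host attachment, then at least 90 h co-culture | measured by = GalScreen luminescence, 60 min | evaluation = luminescence reflecting intracellular parasite burden, expressed as percent inhibition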
HSF1 inh = HSF1 inhibition. NIH3T3-HGL HSE-luciferase, MG132-induced, luminescence 8 h; hits give low values. activity change, negative = inhibition, % at 7.5 µM (by protocol). 0.77% of 300,000 active;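 active means more than half of replicate wells show activity change below -50%, luminescence cut by over half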;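 further: luciferase reports HSF-1 transcriptional activity via heat shock element; 0% = median of DMSO wells and -100% = zero luminescence signal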
* hit, by the source's call; u = inconclusive; x = no result shown. Only some compounds are listed: those with a hit (about 4.4% of all), similar ones and a draw of the others.

SMILES	HSF-1 act	HIF act	Calb FLC	T cruzi repl	HSF1 inh
COc1ccc(CNCCc2c(C)[nH]c3ccc(OC(F)(F)F)cc23)c(OC)c1	3.2	0.7	2.4	58.7*	-5.9
CC(C)(C)n1cc(C(=O)c2ccccc2)cc1-c1ccccc1	45.4	-0.9	x	1.5	4.0
CC(C)(C)C(=O)OC[N+](C)(C)CCOC(=O)C(O)(c1ccccc1)C1CCCC1 (stereo not drawn)	-21.0	-0.3	-12.6	4.3	-7.4
O=C1Nc2ccccc2/C1=C/c1cnc[nH]1	66.3*	-0.5	58.7	39.5	37.8
CCN1CCN(c2cc(N3CCCC3)c(F)cc2[N+](=O)[O-])CC1	7.5	0.4	1.1	14.3	1.3
Cc1ccc(Cn2cc(C=O)c(-c3ccc(F)cc3)n2)cc1	57.5*	-11.6	7.0	-0.5	21.3
NS(=O)(=O)c1cccc(N2CCNCC2)c1	7.6	0.3	25.3	-21.5	-0.5
O=Cc1cn(Cc2ccc(F)cc2)c2ccccc12	26.7	-0.1	-5.7	-12.1	-0.8
C=CCNC(=O)c1c(N)n(Cc2ccco2)c2nc3ccccc3nc12	133.9*	-0.2	-18.2	-14.5	97.3
C=CCn1c(O)c(C(C)=Nc2ccc3c(c2)CCC3)c(=O)[nH]c1=O	21.0	0.7	28.9	10.4	-3.1
OC1/C(=C/c2ccccc2C(F)(F)F)N2CCC1CC2 (stereo not drawn)	-81.8	0.4	-14.8	6.7	-77.9*
C[C@H]1C[C@@H](C)C(=O)[C@@H]([C@H](O)CC2CC(=O)NC(=O)C2)C1	-73.0	-0.3	13.8	57.7*	-69.3*
COC(=O)C(O)(c1ccc2c(c1)CCCN2)C(F)(F)F (stereo not drawn)	2.9	-0.6	-3.3	-4.5	-15.8
FC(F)(F)c1ccc2c(c1)NP(=S)(N1CCOCC1)c1nccn1-2 (stereo not drawn)	-7.0	69.3*	4.6	9.4	2.5
CN1CCc2cc3c(c4c2C1Cc1ccccc1-4)OCO3 (stereo not drawn)	19.4	1.5	92.4*	29.9	-0.1
CCOC(=O)c1ccc(-[n+]2c(-c3ccccc3)cc(-c3ccccc3)cc2-c2ccccc2)cc1	28.0	2.6	38.6	65.3*	16.2
c1ccc(-c2cc(-c3ccccc3)[n+](-c3ccccc3)c(-c3ccccc3)c2)cc1	-16.7	1.1	u	42.4	-12.6
CCc1ccc(CNCCc2ccc(F)cc2)cc1	1.2	0.7	-22.5	58.8*	4.0
CCN(CC)C(=O)c1ccc(NC(=O)CCCSc2ccccc2)cc1	-3.2	-0.4	-1.6	1.8	-3.2
O=C(CN1CC(c2ccccc2)CC1=O)NCc1ccc(F)cc1 (stereo not drawn)	-73.8	0.0	-0.5	-4.3	-66.3*
c1ccc(CN2CCc3nc4ccccc4cc3C2)cc1	17.3	1.8	76.4*	1.2	11.7
CCOC(=O)c1cccc(-[n+]2c(-c3ccccc3)cc(-c3ccccc3)cc2-c2ccccc2)c1	-15.1	1.9	-4.7	47.2	-4.6
Cc1ccc(-c2nn(Cc3ccccc3)cc2C=O)cc1C	69.7*	2.9	11.6	16.9	44.6
COc1ccc(-c2nc3ccc(C(=O)N4CCC5(CC4)OCCO5)cc3nc2-c2ccc(OC)cc2)cc1	8.4	-0.5	4.7	0.8	3.3
Cn1ncnc2c(=O)n(C)c(=O)nc1-2	-94.8	-3.7	16.9	62.6*	-95.1*
SMILES	HSF-1 act	HIF act	Calb FLC	T cruzi repl	HSF1 inh
CCCC(CCC)C(=O)OC[N+](C)(C)CCOC(=O)C(O)(c1ccccc1)C1CCCC1 (stereo not drawn)	-7.8	0.3	48.1	55.0*	-0.2
COc1cc(OC)c(OC)cc1CNCCc1ccc(F)cc1	8.6	-10.9	-0.8	62.5*	7.3
COc1ccc(N=Cc2c(O)n(Cc3ccccc3)c(=S)[nH]c2=O)c(OC)c1	117.3*	-14.0	41.1	7.4	62.8
CCOCCCNC(=O)C1c2cc(OC)c(OC)cc2C(=O)N2CCCCC12 (stereo not drawn)	1.7	0.4	-4.0	-0.1	12.6
CN(C)C(=O)Oc1ccc2c(c1)O/C(=C\c1ccc(Cl)cc1)C2=O	56.5*	1.4	-9.7	1.5	44.3
Cc1c(C(=O)N2CCC3(CC2)OCCO3)sc2ncnc(N3CCc4ccccc4C3)c12	12.4	0.2	-1.1	9.0	-10.8
C=CCn1c(O)c(C(CC)=Nc2ccc3c(c2)CCC3)c(=O)[nH]c1=O	74.0*	0.3	-18.5	4.8	30.2
CC(=O)c1c(C)n(CCCOC(C)C)c2ccc(O)cc12	-67.0	x	14.6	6.3	-55.9*
COc1cc2c(cc1OC)CC[N+](C)=C2	-2.1	-0.2	1.3	10.7	-2.9
